In ChEMBL document CHEMBL1150203, “Antimicrobial diterpenes of Croton sonderianus, 1. Hardwickic and 3,4-secotrachylobanoic acids” (1991):
≈ marks a conversion by molar mass, not a printed value. Calls of active or inactive are those of the source. The rule behind the calls is not given here.

Columns and labels:
[1] = tested on: Candida albicans; assay: Antifungal activity against Candida albicans ATCC 10231 at 1 mg/ml after 48 hrs by agar-well diffusion assay; format: functional; settings: ATCC 10231, 48 h, read-out: IZ
Procedure, shortened: (§1)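 Fungi and yeasts streaked on mycophil agar from broth culture diluted 1:10 in sterile water; 100 μl of compound at 1 mg/ml placed in 11 mm cork-borer wells; plates held at 30°. Inhibition zone width (mm) recorded at 48 and 72 h and coded – to ++++ (1–2, 3–6, 7–12, >13 mm); amphotericin B positive control.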

[2] = tested on: Helminthosporium; assay: Antifungal activity against Helminthosporium ATCC 4671 at 1 mg/ml after 48 hrs by agar-well diffusion assay; format: functional; settings: ATCC 4671, 48 h, read-out: IZ; procedure, shortened: as §1
[3] = tested on: Trametes sanguinea; assay: Antifungal activity against Polyporus sanguineus ATCC 16422 at 1 mg/ml after 72 hrs by agar-well diffusion assay; format: functional; procedure, shortened: as §1
[4] = tested on: Helminthosporium; assay: Antifungal activity against Helminthosporium ATCC 4671 at 1 mg/ml after 72 hrs by agar-well diffusion assay; format: functional; settings: ATCC 4671, 72 h, read-out: IZ; procedure, shortened: as §1
[5] = tested on: Saccharomyces cerevisiae; assay: Antifungal activity against Saccharomyces cerevisiae ATCC 9763 at 1 mg/ml after 72 hrs by agar-well diffusion assay; format: functional; procedure, shortened: as §1
[6] = tested on: Aspergillus niger; assay: Antifungal activity against Aspergillus niger ATCC 16888 at 1 mg/ml after 72 hrs by agar-well diffusion assay; format: functional; procedure, shortened: as §1
[7] = tested on: Aspergillus niger; assay: Antifungal activity against Aspergillus niger ATCC 16888 at 1 mg/ml after 48 hrs by agar-well diffusion assay; format: functional; procedure, shortened: as §1
[8] = tested on: Saccharomyces cerevisiae; assay: Antifungal activity against Saccharomyces cerevisiae ATCC 9763 at 1 mg/ml after 48 hrs by agar-well diffusion assay; format: functional; procedure, shortened: as §1
[9] = tested on: Trichophyton mentagrophytes; assay: Antifungal activity against Trichophyton mentagrophytes ATCC 9972 at 1 mg/ml after 48 hrs by agar-well diffusion assay; format: functional; settings: ATCC 9972, 48 h, read-out: IZ; procedure, shortened: as §1
[10] = tested on: Saccharomyces cerevisiae; assay: Antifungal activity against Saccharomyces cerevisiae ATCC 9763 after 48 hrs by twofold serial dilution method; format: functional; settings: ATCC 9763, 48 h
[11] = tested on: Candida albicans; assay: Antifungal activity against Candida albicans ATCC 10231 at 1 mg/ml after 72 hrs by agar-well diffusion assay; format: functional; settings: ATCC 10231, 72 h, read-out: IZ; procedure, shortened: as §1
[12] = tested on: Trichophyton mentagrophytes; assay: Antifungal activity against Trichophyton mentagrophytes ATCC 9972 after 48 hrs by twofold serial dilution method; format: functional; settings: ATCC 9972, 48 h
[13] = tested on: Trametes sanguinea; assay: Antifungal activity against Polyporus sanguineus ATCC 16422 at 1 mg/ml after 48 hrs by agar-well diffusion assay; format: functional; procedure, shortened: as §1
[14] = tested on: Saccharomyces cerevisiae; assay: Antifungal activity against Saccharomyces cerevisiae ATCC 9763 after 24 hrs by twofold serial dilution method; format: functional; settings: ATCC 9763, 24 h
[15] = tested on: Trichophyton mentagrophytes; assay: Antifungal activity against Trichophyton mentagrophytes ATCC 9972 after 24 hrs by twofold serial dilution method; format: functional; settings: ATCC 9972, 24 h
[16] = tested on: Trichophyton mentagrophytes; assay: Antifungal activity against Trichophyton mentagrophytes ATCC 9972 at 1 mg/ml after 72 hrs by agar-well diffusion assay; format: functional; settings: ATCC 9972, 72 h, read-out: IZ; procedure, shortened: as §1
[17] = tested on: Mycolicibacterium smegmatis; assay: Antibacterial activity against Mycobacterium smegmatis ATCC 607 at 1 mg/ml after 48 hrs by agar-well diffusion assay; settings: ATCC 607, 48 h, read-out: IZ
[18] = tested on: Escherichia coli; assay: Antibacterial activity against Escherichia coli ATCC 10536 at 1 mg/ml after 48 hrs by agar-well diffusion assay; format: functional
Procedure, shortened: (§2)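 Agar-well diffusion on eugon agar, bacteria streaked by quadrant method from broth culture diluted 1:10 in sterile water; 11 mm wells given 100 μl of compound at 1 mg/ml; 37° incubation. Zone width (mm) read at 24 and 48 h, coded –, + (1–2), ++ (3–6), +++ (7–12), ++++ (>13); streptomycin sulfate positive control.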

[19] = tested on: Pseudomonas aeruginosa; assay: Antibacterial activity against Pseudomonas aeruginosa ATCC 15442 at 1 mg/ml after 24 hrs by agar-well diffusion assay; format: functional; procedure, shortened: as §2
[20] = tested on: Bacillus subtilis; assay: Antibacterial activity against Bacillus subtilis ATCC 6633 after 24 hrs by twofold serial dilution method; format: functional; settings: ATCC 6633, 24 h
[21] = tested on: Staphylococcus aureus; assay: Antibacterial activity against Staphylococcus aureus ATCC 6538 at 1 mg/ml after 48 hrs by agar-well diffusion assay; format: functional; settings: ATCC 6538, 48 h, read-out: IZ; procedure, shortened: as §2
[22] = tested on: Staphylococcus aureus; assay: Antibacterial activity against Staphylococcus aureus ATCC 6538 at 1 mg/ml after 24 hrs by agar-well diffusion assay; format: functional; settings: ATCC 6538, 24 h, read-out: IZ; procedure, shortened: as §2
[23] = tested on: Bacillus subtilis; assay: Antibacterial activity against Bacillus subtilis ATCC 6633 at 1 mg/ml after 48 hrs by agar-well diffusion assay; format: functional; settings: ATCC 6633, 48 h, read-out: IZ; procedure, shortened: as §2
[24] = tested on: Escherichia coli; assay: Antibacterial activity against Escherichia coli ATCC 10536 at 1 mg/ml after 24 hrs by agar-well diffusion assay; format: functional; procedure, shortened: as §2
[25] = tested on: Mycolicibacterium smegmatis; assay: Antibacterial activity against Mycobacterium smegmatis ATCC 607 at 1 mg/ml after 48 hrs by agar-well diffusion assay; format: functional; settings: ATCC 607, 48 h, read-out: IZ
Procedure, shortened: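 Quadrant-streaked eugon agar plates (broth culture diluted 1:10 in water) with 11 mm wells receiving 100 μl of 1 mg/ml compound, incubated at 37°; inhibition zone width in mm scored at 48 h and 72 h as –, +, ++, +++, ++++ (1–2, 3–6, 7–12, >13 mm); streptomycin sulfate control.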

[26] = tested on: Bacillus subtilis; assay: Antibacterial activity against Bacillus subtilis ATCC 6633 after 48 hrs by twofold serial dilution method; format: functional; settings: ATCC 6633, 48 h
[27] = tested on: Pseudomonas aeruginosa; assay: Antibacterial activity against Pseudomonas aeruginosa ATCC 15442 at 1 mg/ml after 48 hrs by agar-well diffusion assay; format: functional; procedure, shortened: as §2
[28] = tested on: Bacillus subtilis; assay: Antibacterial activity against Bacillus subtilis ATCC 6633 at 1 mg/ml after 24 hrs by agar-well diffusion assay; format: functional; settings: ATCC 6633, 24 h, read-out: IZ; procedure, shortened: as §2

SMILES: C[C@@H]1[C@H](O)[C@@H](C)/C=C/C=C/C=C/C=C/C=C/C=C/C=C/[C@H](O[C@@H]2O[C@H](C)[C@@H](O)[C@H](N)[C@@H]2O)C[C@@H]2O[C@](O)(C[C@@H](O)C[C@@H](O)[C@H](O)CC[C@@H](O)C[C@@H](O)CC(=O)O[C@H]1C)C[C@H](O)[C@H]2C(=O)O [AMPHOTERICIN B]
- zone of inhibition at 1000 µg/mL [1]: 7 mm
- zone of inhibition at 1000 µg/mL [2]: > 12 mm
- zone of inhibition at 1000 µg/mL ([3]; ATCC 16422, 72 h, read-out: IZ): > 12 mm
- zone of inhibition at 1000 µg/mL [4]: > 12 mm
- zone of inhibition at 1000 µg/mL ([5]; ATCC 9763, 72 h, read-out: IZ): 7 mm
- zone of inhibition at 1000 µg/mL ([6]; ATCC 16888, 72 h, read-out: IZ): 7 mm
- zone of inhibition at 1000 µg/mL ([7]; ATCC 16888, 48 h, read-out: IZ): 7 mm
- zone of inhibition at 1000 µg/mL ([8]; ATCC 9763, 48 h, read-out: IZ): 7 mm
- zone of inhibition at 1000 µg/mL [9]: 7 mm
- MIC [10]: 12.5 µg/mL (≈ 13.5 µM)
- zone of inhibition at 1000 µg/mL [11]: 7 mm
- MIC [12]: 0.78 µg/mL (≈ 0.844 µM)
- zone of inhibition at 1000 µg/mL ([13]; ATCC 16422, 48 h, read-out: IZ): > 12 mm
- MIC [14]: 6.25 µg/mL (≈ 6.76 µM)
- MIC [15]: 0.78 µg/mL (≈ 0.844 µM)
- zone of inhibition at 1000 µg/mL [16]: 7 mm

SMILES: C[C@@H]1CC[C@@]2(C)C(C(=O)O)=CCC[C@@H]2[C@@]1(C)CCc1ccoc1
- zone of inhibition at 1000 µg/mL [1]: 1 mm
- zone of inhibition at 1000 µg/mL [17]: 7 mm
- zone of inhibition at 1000 µg/mL [2]: 3 mm
- inhibition zone (IZ) [3]: inactive
- zone of inhibition at 1000 µg/mL [4]: 3 mm
- inhibition zone (IZ) [18]: inactive
- inhibition zone (IZ) [5]: inactive
- inhibition zone (IZ) [19]: inactive
- MIC [20]: 0.78 µg/mL (≈ 2.46 µM)
- zone of inhibition at 1000 µg/mL [21]: 3 mm
- inhibition zone (IZ) [6]: inactive
- zone of inhibition at 1000 µg/mL [22]: 3 mm
- inhibition zone (IZ) [7]: inactive
- zone of inhibition at 1000 µg/mL [23]: 7 mm
- inhibition zone (IZ) [8]: inactive
- inhibition zone (IZ) [24]: inactive
- zone of inhibition at 1000 µg/mL [9]: 7 mm
- zone of inhibition at 1000 µg/mL [25]: 7 mm
- zone of inhibition at 1000 µg/mL [11]: 3 mm
- MIC [12]: 25 µg/mL (≈ 79 µM)
- MIC [26]: 1.56 µg/mL (≈ 4.93 µM)
- inhibition zone (IZ) [13]: inactive
- MIC [15]: 25 µg/mL (≈ 79 µM)
- zone of inhibition at 1000 µg/mL [16]: 3 mm
- inhibition zone (IZ) [27]: inactive
- zone of inhibition at 1000 µg/mL [28]: 7 mm
